MEKK2mut PB1 HTS – signal of MEK5 binding to mutant human MEKK2 PB1 domain; bead flow cytometry, Alexa488-MEK5 binding to MEKK2 mutant; percent response, % at 10 µM; 0.35% of 290,000 active; in the data active = percent response above about 24%, passing the limit was not always enough
MEKK2wt PB1 HTS – raises or lowers MEK5 binding to wildtype human MEKK2 PB1 domain | 1.1% of 290,000 active | bead flow cytometry, Alexa488-MEK5 binding to MEKK2 WT; actives lie on both sides | Q9Y2U5 | binding response (% of control), % at 10 µM | AID 1531; in the data active = binding response below about 67% or above about 130%; inconclusive = no clear call, values can overlap the other calls; inactive = in between
Apaf1 inhib – inhibitors of human Apaf-1 apoptosome; O14727; reconstituted apoptosome caspase-3 activity, DEVD-Rh110 fluorescence; inhibition, % at 20 µM; 0.71% of 330,000 active; AID 489030; active = inhibition of at least 40% at 20 µM
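Material: reconstituted apoptosome with Apaf-1, cytochrome c, caspase-9, procaspase-3, dATP. Technique: Rh110 fluorescence intensity. Buffer or medium: pH 7.5 Hepes buffer with CHAPS, BSA, DTT. Times: 30 min plus 50 min, RT.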
MEKK3 PB1 HTS – raises or lowers MEK5 binding to the human MEKK3 PB1 domain | binding response (% of control), % at 10 µM | AID 1529 | 1.4% of 290,000 active | bead-based flow cytometry, Alexa488-MEK5 binding to MEKK3; actives lie on both sides; 0 = blocked by unlabeled MEK5, 100 = vehicle | Q99759;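 active = binding response more than 3 SD above or below the average of its plate-row segment, actives on both sides; inconclusive = wells at one plate position flagged as instrument error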;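 note: Alexa488 bead fluorescence after subtracting the streptavidin-only scavenger bead signal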
Target sequence (Q99759 whole entry, looked up, the tested form may be a part): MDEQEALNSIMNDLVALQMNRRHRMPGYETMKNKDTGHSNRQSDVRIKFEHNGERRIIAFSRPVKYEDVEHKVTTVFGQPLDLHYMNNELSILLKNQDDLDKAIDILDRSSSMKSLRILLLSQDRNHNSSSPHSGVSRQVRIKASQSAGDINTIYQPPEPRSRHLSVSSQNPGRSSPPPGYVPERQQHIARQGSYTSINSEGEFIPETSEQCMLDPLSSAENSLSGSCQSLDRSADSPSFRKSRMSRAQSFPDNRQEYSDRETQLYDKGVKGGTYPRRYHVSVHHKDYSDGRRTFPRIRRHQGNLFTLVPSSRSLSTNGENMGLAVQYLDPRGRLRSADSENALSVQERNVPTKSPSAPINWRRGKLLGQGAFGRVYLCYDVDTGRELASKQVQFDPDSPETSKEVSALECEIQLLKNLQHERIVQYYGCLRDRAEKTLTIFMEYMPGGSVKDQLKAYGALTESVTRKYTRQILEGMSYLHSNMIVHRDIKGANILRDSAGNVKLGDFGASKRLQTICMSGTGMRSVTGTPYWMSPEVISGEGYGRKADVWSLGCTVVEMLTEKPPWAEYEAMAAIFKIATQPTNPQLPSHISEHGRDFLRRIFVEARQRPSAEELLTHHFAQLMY
UBC13 inh – inhibitors of human UBC13 polyubiquitin chain formation. P61088. TR-FRET. inhibition, % at 20 µM. 0.47% of 330,000 active; in the data active = inhibition above about 45%, passing the limit was not always enough; inconclusive = no clear call, values can overlap the other calls
Target sequence (P61088 whole entry, looked up): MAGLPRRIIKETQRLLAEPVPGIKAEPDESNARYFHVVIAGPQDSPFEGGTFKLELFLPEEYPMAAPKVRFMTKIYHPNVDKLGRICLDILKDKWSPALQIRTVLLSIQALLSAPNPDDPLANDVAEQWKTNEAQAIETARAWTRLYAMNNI
DSG3 Ab inh – inhibitors of pemphigus antibody binding to human desmoglein-3 | P32926 | DSG3-coupled beads, scFv-anti-DSG3-GFP binding, flow cytometry; stronger effect = lower value | binding (percent of control), % at 10 µM | 0.48% of 310,000 active | AID 588358;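 active = binding more than 3 SD below its plate's average and above zero; inconclusive = below that plate limit but binding exactly zero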;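 note: hits lower antibody fragment binding to DSG3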
MEKK2wt confirm – raises or lowers MEK5 binding to wildtype human MEKK2, retest | shares compounds with MEKK3 PB1 HTS | bead flow cytometry, Alexa488-MEK5 binding to MEKK2 WT; actives lie on both sides | binding response (% of control), % at 10 µM | 2.4% of 5,900 active | AID 1892; in the data active = binding response below about 16% or above about 210%; inactive = in between
MEKK2mut confirm – signal of MEK5 binding to mutant human MEKK2, retest | shares compounds with MEKK3 PB1 HTS | bead flow cytometry, Alexa488-MEK5 binding to MEKK2 mutant | percent response, % at 10 µM | 2% of 5,900 active; in the data active = percent response mostly above about 71%, no sharp cut-off; inactive = mostly below about 38%;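 note: higher means compound restores mutant binding toward wildtype level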
MEKK3 confirm – confirmation of inhibitors of MEK5 binding to human MEKK3. bead flow cytometry, Alexa488-MEK5 binding to MEKK3; stronger effect = lower value. shares compounds with MEKK3 PB1 HTS. 1.8% of 5,900 active. binding response (% of control), % at 10 µM;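 active = binding response below 72% of control, or above a set upper limit, though filed actives all read lower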
Each line names hits and unclear results; the compound was inactive in the other large screens (follow-up assays come after a bar, where shown); ! = repeats disagree; [ ] = another dose, or the depositor's remark. This is a sample that favours compounds with a hit; in the whole collection about 3.2% have one here.

COCCn1c(=O)[nH]c2cc(C(=O)NCCc3ccc(S(N)(=O)=O)cc3)ccc2c1=O	MEKK3 PB1 HTS 135.0 | MEKK2wt confirm inactive | MEKK2mut confirm inactive | MEKK3 confirm inactive
COc1ccc(/C(N)=N/OC(=O)Cc2cccs2)cc1	none
COCCNC(=O)CNC(=O)c1nn(-c2ccc(OC)c(Cl)c2)c(=O)c2ccccc12	MEKK2wt PB1 HTS 135, MEKK3 PB1 HTS 143 | MEKK2wt confirm inactive | MEKK2mut confirm inactive | MEKK3 confirm inactive
Clc1ccc(-c2csc3ncnc(Cl)c23)cc1	MEKK3 PB1 HTS 130.0 | MEKK2wt confirm inactive | MEKK2mut confirm inactive | MEKK3 confirm inactive
COc1ccc(NC(=S)N2c3ccccc3CC2C)cc1OC (stereo not drawn)	MEKK3 PB1 HTS 74[inhibitor] | MEKK2wt confirm inactive | MEKK2mut confirm inactive | MEKK3 confirm inactive
CCCCNC(=S)Nc1ccc([N+](=O)[O-])cc1	none
COc1ccc(C(=O)NNC(=O)CCC(=O)NNC(=O)c2ccc(OC)cc2)cc1	none (no result: DSG3 Ab inh)
CC(=O)NN1C(=O)/C(=C2/Sc3ccc(Cl)cc3N2C)SC1=S	none
COc1ccc(/C=N/NC(=O)CCN2CCN(c3ccccc3)CC2)c(OC)c1OC	none
COc1ccc(-c2nc(NC(=O)Cn3c(=O)oc4ccccc43)sc2C)cc1	MEKK3 PB1 HTS 143.0 | MEKK2wt confirm inactive | MEKK2mut confirm inactive | MEKK3 confirm inactive
CC1CN(CC(=O)Nc2ccc(S(N)(=O)=O)cc2)CC(C)O1 (stereo not drawn)	none
COc1cc(CCC(=O)N2CCN(S(=O)(=O)c3ccc(C)cc3)CC2)cc(OC)c1OC	none (no result: MEKK2mut PB1 HTS, MEKK2wt PB1 HTS, MEKK3 PB1 HTS)
Cc1ccc(C(=O)C[n+]2cccc3ccccc32)cc1	MEKK3 PB1 HTS 80[inhibitor] | MEKK2wt confirm inactive | MEKK2mut confirm inactive | MEKK3 confirm inactive
COc1cc(/C=N/N=C/c2cc(OC)c(O)c(OC)c2)cc(OC)c1O	none (no result: DSG3 Ab inh)
CCOC(=O)/C(N=Nc1c(C)n(C)n(-c2ccccc2)c1=O)=C(/O)c1ccccc1	none
CC(C)(C)c1ccc(S(=O)(=O)n2c(CN3CCOCC3)nc3ccccc32)cc1	MEKK3 PB1 HTS 125 | MEKK2wt confirm inactive | MEKK2mut confirm inactive | MEKK3 confirm inactive
CCOC(=O)C1CCN(C(=O)C2CCCN(S(=O)(=O)c3ccc(OCC)c(Cl)c3)C2)CC1 (stereo not drawn)	none (no result: MEKK2mut PB1 HTS, MEKK2wt PB1 HTS, MEKK3 PB1 HTS)
CC(C)c1ccc(C2C3CSCC=C3C(C#N)=C(N)C2(C#N)C#N)cc1 (stereo not drawn)	MEKK2wt PB1 HTS 1.0[inhibitor], MEKK3 PB1 HTS 1.0[inhibitor] (no result: DSG3 Ab inh) | MEKK2wt confirm inactive | MEKK2mut confirm inactive | MEKK3 confirm inactive
COc1cc(Cl)c(CN2CCC(CO)(CCOc3ccccc3)CC2)cc1OC	none
CC(CCc1ccccc1)NCc1cccc2ccccc12 (stereo not drawn)	MEKK2wt PB1 HTS 135 | MEKK2wt confirm inactive | MEKK2mut confirm inactive | MEKK3 confirm inactive
O=C(Nc1ccc(Cl)cc1)Nc1ccc2c(c1)N1CCN=C1S2	MEKK2wt PB1 HTS 141.0 | MEKK2wt confirm inactive | MEKK2mut confirm inactive | MEKK3 confirm inactive
OC(CN1CCCC1)Cn1ccc2ccccc21 (stereo not drawn)	MEKK2mut PB1 HTS 31, MEKK2wt PB1 HTS 146 | MEKK2wt confirm inactive | MEKK2mut confirm inactive | MEKK3 confirm inactive
Cc1ccc(CSCCNS(C)(=O)=O)cc1	MEKK3 PB1 HTS 58[inhibitor] | MEKK2wt confirm inactive | MEKK2mut confirm inactive | MEKK3 confirm inactive
Cc1ccc(-c2cc(C(=O)OCC(=O)NC3CC3)c3ccccc3n2)cc1	none (no result: MEKK2mut PB1 HTS, MEKK2wt PB1 HTS, MEKK3 PB1 HTS)
CCCCC(=O)N1CCN(c2nc3ccc(Cl)cc3s2)CC1	none
Cc1ccc(S(=O)(=O)NCCC(=O)NCCN2CCCCCC2)cc1	MEKK2mut PB1 HTS 54.0, MEKK2wt PB1 HTS 227.0 | MEKK2wt confirm inactive | MEKK2mut confirm inactive | MEKK3 confirm inactive
O=C(O)c1cc(O)ccc1NC(=O)c1cccc2ccccc12	MEKK3 PB1 HTS 132 | MEKK2wt confirm inactive | MEKK2mut confirm inactive | MEKK3 confirm inactive
COc1ccc(/C=C/C(=O)OCC(=O)Nc2cc(C(N)=O)cc(C(N)=O)c2)cc1	none
Cc1ccccc1-c1nc(-c2ccc(NC(=O)c3ccc4c(c3)OCO4)cc2)no1	none
CCc1ccc(N(CC(=O)Nc2ccccc2C(=O)N2CCOCC2)S(C)(=O)=O)cc1	none
CC1CN(C(=O)c2cc3ccccc3oc2=O)CC(C)O1 (stereo not drawn)	MEKK3 PB1 HTS 82[inhibitor] | MEKK2wt confirm inactive | MEKK2mut confirm inactive | MEKK3 confirm inactive
CN(C)CCC1(c2ccccc2)CCN(C)C1=O (stereo not drawn)	none (no result: MEKK2mut PB1 HTS, MEKK2wt PB1 HTS, Apaf1 inhib, MEKK3 PB1 HTS, UBC13 inh)
Cc1nn(C)c(C(=O)NCc2ccc(Cl)cc2)c1Cl	none
COC(=O)N/N=C/c1cc(Cl)c(OCc2ccc(F)cc2)c(OC)c1	MEKK3 PB1 HTS 128 | MEKK2wt confirm inactive | MEKK2mut confirm inactive | MEKK3 confirm inactive
CS(=O)(=O)N1CCN(c2ccccc2NC(=O)c2ccc(-c3ccc(Cl)cc3Cl)o2)CC1	none
Cc1nnc2sc(-c3ccc(NC(=O)c4ccc(-c5ccc(Cl)cc5Cl)o4)cc3)nn12	MEKK3 PB1 HTS 77[inhibitor] | MEKK2wt confirm inactive | MEKK2mut confirm inactive | MEKK3 confirm inactive
NS(=O)(=O)c1ccc(NC(=O)COC(=O)C2CCCCC2)cc1	none
O=C(NCCCN1CCCC1=O)C(=O)NCC1OCCCN1S(=O)(=O)c1ccccc1 (stereo not drawn)	none (no result: MEKK2mut PB1 HTS, MEKK2wt PB1 HTS, Apaf1 inhib, MEKK3 PB1 HTS, UBC13 inh)
CCCN(C(=O)c1cc(S(=O)(=O)N(C)c2ccc(OCC)cc2)ccc1C)C1CCS(=O)(=O)C1 (stereo not drawn)	none (no result: MEKK2mut PB1 HTS, MEKK2wt PB1 HTS, MEKK3 PB1 HTS)
CCn1ncc(C2=NOC(C(=O)Nc3ccc4c(c3)OCO4)C2)c1C (stereo not drawn)	MEKK2wt PB1 HTS 1.0[inhibitor], MEKK3 PB1 HTS 2.0[inhibitor] | MEKK2wt confirm inactive | MEKK2mut confirm inactive | MEKK3 confirm inactive
CCC12OC(=N)C(C#N)(C1C)C(C#N)(C#N)C(c1ccccc1)O2 (stereo not drawn)	MEKK3 PB1 HTS 141.0 | MEKK2wt confirm inactive | MEKK2mut confirm inactive | MEKK3 confirm inactive
O=C(O)c1ccc(C(S(=O)(=O)c2ccccc2)S(=O)(=O)c2ccccc2)cc1	none (no result: MEKK2mut PB1 HTS, MEKK2wt PB1 HTS, Apaf1 inhib, MEKK3 PB1 HTS, UBC13 inh)
O=C(NC(N1CCOCC1)C(Cl)(Cl)Cl)c1ccccc1Cl (stereo not drawn)	MEKK2wt PB1 HTS 55[inhibitor] | MEKK2wt confirm inactive | MEKK2mut confirm inactive | MEKK3 confirm inactive
c1ccc(-n2nnc3c(N4CCOCC4)ncnc32)cc1	MEKK3 PB1 HTS 74[inhibitor] | MEKK2wt confirm inactive | MEKK2mut confirm inactive | MEKK3 confirm inactive

Screens from PubChem BioAssay.
